Data published in ChEMBL document CHEMBL1165897, “Design, synthesis, characterization, and antibacterial activity of {5-chloro-2-[(3-substitutedphenyl-1,2,4-oxadiazol-5-yl)-methoxy]-phenyl}-(phenyl)-methanones” (2010).
≈ marks a conversion by molar mass, not a printed value.

Legend:
Bacillus subtilis [1] = assay: Antibacterial activity against Bacillus subtilis NCIM 2063; ATCC 6633 at […] after 24 hrs by agar cup plate method; format: functional, NCIM 2063; ATCC6633; details: ATCC6633, 24 h, read-out: IZ
Summary of the method: (§1)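 Agar cup plate diffusion: test compounds at 100 µg/mL in 20% water in DMSO placed in bores cut in agar plates seeded with each organism, alongside standard drugs; incubated 37 °C for 24 h, then zone of inhibition around the bore measured. Values are the average of three experiments.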

Staphylococcus aureus [2] = assay: Antibacterial activity against Staphylococcus aureus NCIM 2079; ATCC 6538P at […] after 24 hrs by agar cup plate method; format: functional, NCIM 2079; ATCC6538P; parameters: dose or concentration left out as unconfirmed; details: ATCC6538P, read-out: IZ
Escherichia coli [3] = assay: Antibacterial activity against Escherichia coli NCIM 2065; ATCC 8739 at […] after 24 hrs by agar cup plate method; format: functional; details: ATCC 8739, 24 h, read-out: IZ; summary of the method: as §1
Bacillus subtilis [4] = assay: Antibacterial activity against Bacillus subtilis NCIM 2063; ATCC 6633 after 24 hrs by microtitration method; format: functional, NCIM 2063; ATCC6633; details: ATCC6633, 24 h
Summary of the method: (§2)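 Microtitration assay using the same isolates as the cup plate test; MIC taken as the lowest concentration of test sample or antibiotic giving no visible growth.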

Staphylococcus aureus [5] = assay: Antibacterial activity against Staphylococcus aureus NCIM 2079; ATCC 6538P after 24 hrs by microtitration method; format: functional; details: ATCC6538P; summary of the method: as §2
Escherichia coli [6] = assay: Antibacterial activity against Escherichia coli NCIM 2065; ATCC 8739 after 24 hrs by microtitration method; format: functional; details: ATCC 8739, 24 h; summary of the method: as §2
Klebsiella pneumoniae = assay: Antibacterial activity against Klebsiella pneumoniae NCIM 2957; ATCC 11298 after 24 hrs by microtitration method; format: functional; details: ATCC 11298, 24 h; summary of the method: as §2

SMILES | zone of inhibition at 100000 µg/mL (Bacillus subtilis [1]) | zone of inhibition (Staphylococcus aureus [2]) | zone of inhibition at 100000 µg/mL (Escherichia coli [3]) | MIC (Bacillus subtilis [4]) | MIC (Staphylococcus aureus [5]) | MIC (Escherichia coli [6]) | MIC (Klebsiella pneumoniae)
CCOc1ccc(-c2noc(COc3ccc(Cl)cc3C(=O)c3ccccc3)n2)cc1 | 13 mm | 19 mm | 11 mm | 42.2 µg/mL (≈ 97 µM) | 29.8 µg/mL (≈ 68.5 µM) | 59.4 µg/mL (≈ 137 µM) | 40 µg/mL (≈ 92 µM)
CC1(C)S[C@@H]2[C@H](NC(=O)[C@H](N)c3ccccc3)C(=O)N2[C@H]1C(=O)O [AMPICILLIN] | 32 mm | 31 mm | 30 mm | 3.28 µg/mL (≈ 9.39 µM) | 3.36 µg/mL (≈ 9.62 µM) | 3.88 µg/mL (≈ 11.1 µM) | 4 µg/mL (≈ 11.4 µM)
CC(C)c1ccc(-c2noc(COc3ccc(Cl)cc3C(=O)c3ccccc3)n2)cc1 | 14 mm | 15 mm | 11 mm | 40.6 µg/mL (≈ 93.8 µM) | 39.6 µg/mL (≈ 91.5 µM) | 60.8 µg/mL (≈ 140 µM) | 62 µg/mL (≈ 143 µM)
O=C(c1ccccc1)c1cc(Cl)ccc1OCc1nc(-c2ccc(F)c(Cl)c2)no1 | 19 mm | 17 mm | 16 mm | 29.8 µg/mL (≈ 67.2 µM) | 30.6 µg/mL (≈ 69 µM) | 30.8 µg/mL (≈ 69.5 µM) | 39.6 µg/mL (≈ 89.3 µM)
COc1cc(-c2noc(COc3ccc(Cl)cc3C(=O)c3ccccc3)n2)ccc1F | 19 mm | 18 mm | 17 mm | 29.8 µg/mL (≈ 67.9 µM) | 30 µg/mL (≈ 68.4 µM) | 30.6 µg/mL (≈ 69.7 µM) | 30.8 µg/mL (≈ 70.2 µM)
Cc1cc(F)c(-c2noc(COc3ccc(Cl)cc3C(=O)c3ccccc3)n2)cc1F | 27 mm | 25 mm | 19 mm | 21.5 µg/mL (≈ 48.8 µM) | 22.4 µg/mL (≈ 50.8 µM) | 29.8 µg/mL (≈ 67.6 µM) | 30.6 µg/mL (≈ 69.4 µM)
O=C(c1ccccc1)c1cc(Cl)ccc1OCc1nc(-c2ccc(I)cc2)no1 | 16 mm | 13 mm | 10 mm | 30.8 µg/mL (≈ 59.6 µM) | 41.6 µg/mL (≈ 80.5 µM) | 62.2 µg/mL (≈ 120 µM) | 46 µg/mL (≈ 89 µM)
Cc1cc(-c2noc(COc3ccc(Cl)cc3C(=O)c3ccccc3)n2)ccc1F | 17 mm | 15 mm | 20 mm | 30.6 µg/mL (≈ 72.4 µM) | 40 µg/mL (≈ 94.6 µM) | 29.6 µg/mL (≈ 70 µM) | 30 µg/mL (≈ 70.9 µM)
O=C(c1ccccc1)c1cc(Cl)ccc1OCc1nc(-c2ccccc2)no1 | 14 mm | 9 mm | 10 mm | 41 µg/mL (≈ 105 µM) | 68 µg/mL (≈ 174 µM) | 64.2 µg/mL (≈ 164 µM) | 62 µg/mL (≈ 159 µM)
O=C(c1ccccc1)c1cc(Cl)ccc1OCc1nc(-c2ccc(F)cc2)no1 | 15 mm | 14 mm | 16 mm | 39.6 µg/mL (≈ 96.9 µM) | 40.6 µg/mL (≈ 99.3 µM) | 30.8 µg/mL (≈ 75.3 µM) | 42 µg/mL (≈ 103 µM)
